Data taken from ChEMBL document CHEMBL1782047, “Retinoid receptor subtype-selective modulators through synthetic modifications of RARgamma agonists” (Bioorg Med Chem, 2009).
Activity calls are given as the source filed them. The calls are words filed in the database; no cut-off is given here.

Assays:
Format in all cases: cell-based
[1] = target: T1, Retinoic acid receptor alpha (Mus musculus) (UniProt P11416); test: Agonist activity at yeast GAL4 fused mouse RARalpha ligand binding domain expressed in HeLa cells assessed as receptor transactivation by luciferase reporter gene assay
T1 sequence (whole entry): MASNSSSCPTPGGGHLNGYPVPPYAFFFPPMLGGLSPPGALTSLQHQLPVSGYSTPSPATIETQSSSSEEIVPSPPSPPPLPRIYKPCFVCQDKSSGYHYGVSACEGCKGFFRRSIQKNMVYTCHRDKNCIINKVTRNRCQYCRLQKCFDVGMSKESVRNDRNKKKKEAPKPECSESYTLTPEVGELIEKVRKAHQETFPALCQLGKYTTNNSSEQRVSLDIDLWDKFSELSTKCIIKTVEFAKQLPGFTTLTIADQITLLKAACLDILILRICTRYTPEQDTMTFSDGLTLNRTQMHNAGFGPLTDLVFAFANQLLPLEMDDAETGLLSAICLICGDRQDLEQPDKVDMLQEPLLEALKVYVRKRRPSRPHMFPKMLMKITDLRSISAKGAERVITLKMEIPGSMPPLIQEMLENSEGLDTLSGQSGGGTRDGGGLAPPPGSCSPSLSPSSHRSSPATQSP
Outline: (§1)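 Stably transfected HeLa lines carrying a (17m)5-βG-Luc-Neo reporter and the matching Gal4-mRAR fusion were seeded at 160,000 cells/well. After 12 h, cells were given ligand across a dose range in phenol-red-free DMEM with 5% charcoal-treated FCS and held 12 h at 37 °C, 5% CO2. Lysates were read for luciferase with luciferin, ATP and coenzyme A. Fold induction is compound RLU over vehicle-control RLU.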

[2] = target: T2, Retinoic acid receptor gamma (Mus musculus) (UniProt P18911); test: Agonist activity at yeast GAL4 fused mouse RARgamma ligand binding domain expressed in HeLa cells assessed as receptor transactivation by luciferase reporter gene assay; outline: as §1
T2 sequence (whole entry): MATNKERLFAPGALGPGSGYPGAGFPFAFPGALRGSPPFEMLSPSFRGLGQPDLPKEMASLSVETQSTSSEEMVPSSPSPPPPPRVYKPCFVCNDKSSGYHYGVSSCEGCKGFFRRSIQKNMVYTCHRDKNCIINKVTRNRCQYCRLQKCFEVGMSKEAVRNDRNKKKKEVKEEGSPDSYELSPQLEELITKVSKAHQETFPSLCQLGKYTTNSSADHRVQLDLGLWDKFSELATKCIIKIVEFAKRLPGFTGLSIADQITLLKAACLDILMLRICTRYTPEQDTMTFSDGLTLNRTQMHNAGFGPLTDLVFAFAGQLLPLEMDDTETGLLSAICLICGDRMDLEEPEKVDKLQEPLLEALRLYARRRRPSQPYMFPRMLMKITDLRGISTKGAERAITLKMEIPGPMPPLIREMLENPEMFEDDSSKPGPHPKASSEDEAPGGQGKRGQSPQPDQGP

[3] = target: T3, Retinoic acid receptor gamma (Mus musculus, UniProt P18911); test: (§2) Antagonist activity at yeast GAL4 fused mouse RARgamma ligand binding domain expressed in HeLa cells assessed as inhibition of TTNPB-induced receptor transactivation by luciferase reporter gene assay
T3 sequence (P18911 whole entry): T2 sequence (whole entry)
Outline: (§3)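 The Gal4-mRAR fusion HeLa reporter lines [(17m)5-βG-Luc-Neo] were seeded at 160,000 cells/well. After 12 h, cells got 10 nM TTNPB plus rising test-compound concentrations in phenol-red-free DMEM with 5% charcoal-treated FCS for 12 h at 37 °C, 5% CO2. Luciferase in lysates was read luminometrically. Antagonism is the loss of activity relative to TTNPB alone.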

[4] = target: T4, Retinoic acid receptor beta (Mus musculus) (UniProt P22605); test: (§4) Antagonist activity at yeast GAL4 fused mouse RARbeta ligand binding domain expressed in HeLa cells assessed as inhibition of TTNPB-induced receptor transactivation by luciferase reporter gene assay; outline: as §3
T4 sequence (whole entry): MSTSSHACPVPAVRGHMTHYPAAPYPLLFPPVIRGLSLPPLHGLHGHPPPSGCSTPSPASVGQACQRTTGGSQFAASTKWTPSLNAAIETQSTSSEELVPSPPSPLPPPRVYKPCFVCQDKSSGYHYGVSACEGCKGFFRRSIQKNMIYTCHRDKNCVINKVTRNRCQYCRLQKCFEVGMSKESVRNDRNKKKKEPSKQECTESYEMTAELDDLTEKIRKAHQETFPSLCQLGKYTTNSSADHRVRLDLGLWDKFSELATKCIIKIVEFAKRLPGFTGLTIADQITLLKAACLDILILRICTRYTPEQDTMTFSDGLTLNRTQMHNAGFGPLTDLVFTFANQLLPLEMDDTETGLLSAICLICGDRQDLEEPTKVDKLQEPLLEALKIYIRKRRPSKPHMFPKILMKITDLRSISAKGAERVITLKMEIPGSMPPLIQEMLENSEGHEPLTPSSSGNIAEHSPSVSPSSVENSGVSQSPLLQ

[5] = target: T2, Retinoic acid receptor gamma (Mus musculus); test: as §2; outline: as §3
[6] = target: T5, Retinoic acid receptor RXR-beta (Homo sapiens) (UniProt P28702); test: Agonist activity at yeast GAL4 fused human RXRbeta ligand binding domain expressed in HeLa cells assessed as receptor transactivation by luciferase reporter gene assay
T5 sequence (whole entry): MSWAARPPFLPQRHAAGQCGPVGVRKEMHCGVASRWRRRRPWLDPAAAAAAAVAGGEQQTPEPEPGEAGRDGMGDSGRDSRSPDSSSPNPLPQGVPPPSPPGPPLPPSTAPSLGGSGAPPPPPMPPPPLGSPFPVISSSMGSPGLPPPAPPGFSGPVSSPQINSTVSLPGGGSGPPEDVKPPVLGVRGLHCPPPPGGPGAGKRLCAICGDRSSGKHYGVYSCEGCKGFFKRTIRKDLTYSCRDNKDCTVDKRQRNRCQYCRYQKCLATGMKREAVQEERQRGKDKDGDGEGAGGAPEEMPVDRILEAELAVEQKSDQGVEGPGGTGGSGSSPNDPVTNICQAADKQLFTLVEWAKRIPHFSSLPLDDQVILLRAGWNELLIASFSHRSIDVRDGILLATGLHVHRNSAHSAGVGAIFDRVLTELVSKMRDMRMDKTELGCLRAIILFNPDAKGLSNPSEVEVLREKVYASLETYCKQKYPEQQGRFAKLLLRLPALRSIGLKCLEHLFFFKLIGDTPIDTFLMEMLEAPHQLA

[7] = target: T1, Retinoic acid receptor alpha (Mus musculus); test: (§5) Antagonist activity at yeast GAL4 fused mouse RARalpha ligand binding domain expressed in HeLa cells assessed as inhibition of TTNPB-induced receptor transactivation by luciferase reporter gene assay; outline: as §3
[8] = target: T6, Retinoic acid receptor beta (Mus musculus, UniProt P22605); test: as §4; outline: as §3
T6 sequence (P22605 whole entry): T4 sequence (whole entry)

[9] = target: T7, Retinoic acid receptor alpha (Mus musculus, UniProt P11416); test: as §5; outline: as §3
T7 sequence (P11416 whole entry): T1 sequence (whole entry)

[10] = target: T5, Retinoic acid receptor RXR-beta (Homo sapiens); test: Antagonist activity at yeast GAL4 fused human RXRbeta ligand binding domain expressed in HeLa cells assessed as inhibition of receptor transactivation by luciferase reporter gene assay

| SMILES | Activity [1] | Activity [2] | inhibition [4] | inhibition [5] | Activity [6] | inhibition [7] | other results |
| --- | --- | --- | --- | --- | --- | --- | --- |
| CC1(C)CC=C(C#Cc2ccccc2)c2ccc(C3=NOC(c4ccc(C(=O)O)cc4)C3)cc21 (racemic) | – | – | – | – | – | – | IC50 [3]: 3000 nM |
| Cc1ccc(C2=CCC(C)(C)c3cc(C(O)C(=O)Nc4ccc(C(=O)O)cc4F)ccc32)cc1 (racemic) | inactive | inactive | inactive | inactive | inactive | inactive | – |
| Cc1ccc(C2=CCC(C)(C)c3cc(C(=O)C(=O)Nc4ccc(C(=O)O)cc4F)ccc32)cc1 | – | – | Active | Active | Active | Active | – |
| Cc1ccc(C2=CCC(C)(C)c3cc(C4=NOC(c5ccc(C(=O)O)cc5)C4)ccc32)cc1 (racemic) | – | – | – | inactive | – | – | – |
| CC1(C)CC=C(c2ccccc2)c2ccc(C3=NOC(c4ccc(C(=O)O)cc4)C3)cc21 (racemic) | – | – | – | – | – | – | IC50 [3]: > 10000 nM |
| CC1(C)CC=C(c2ccccc2)c2ccc(C(O)C(=O)Nc3ccc(C(=O)O)cc3F)cc21 (racemic) | Active | Active | Active | Active | inactive | Active | – |
| Cc1ccc(C2=CCC(C)(C)c3cc(C(=O)/C=C/c4ccc(C(=O)O)cc4)ccc32)cc1 | – | – | – | – | – | – | IC50 [8]: 400 nM; IC50 [9]: < 300 nM |
| CC1(C)CC=C(C#Cc2ccccc2)c2ccc(C(=O)/C=C/c3ccc(C(=O)O)cc3)cc21 | Active | Active | – | – | inactive | – | inhibition [10]: Active |

Further lines, with some results ahead:

| Activity [1] | Activity [2] | inhibition [4] | inhibition [5] | Activity [6] | inhibition [7] | SMILES | other results |
| --- | --- | --- | --- | --- | --- | --- | --- |
| inactive | inactive | – | – | – | – | CC1(C)CC=C(C#Cc2ccccc2)c2ccc(C(O)C(=O)Nc3ccc(C(=O)O)cc3F)cc21 (racemic) | – |
| – | inactive | – | – | – | – | Cc1ccc(C2=CCC(C)(C)c3cc(C(O)/C=C/c4ccc(C(=O)O)cc4)ccc32)cc1 (racemic) | IC50 [8]: 2000 nM; IC50 [9]: 400 nM |
| – | – | Active | Active | Active | Active | CC1(C)CC=C(C#Cc2ccccc2)c2ccc(C(=O)C(=O)Nc3ccc(C(=O)O)cc3F)cc21 | – |
| Active | Active | – | – | – | – | CC1(C)CC=C(c2ccccc2)c2ccc(C(=O)/C=C/c3ccc(C(=O)O)cc3)cc21 | inhibition [10]: Active |
| – | – | Active | Active | Active | Active | CC1(C)CC=C(c2ccccc2)c2ccc(C(=O)C(=O)Nc3ccc(C(=O)O)cc3F)cc21 | – |
